# Test results: PubChem BioAssay AID1885 (Broad Institute, 2009)
# Several values for one entry are separate records, joined by “and”; a condition that tells them apart may be missing. Identical values can stand only once. Out of some 300,000 compounds screened, about 4,400 (1.5%) were called active.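 The calls were made as follows: active = mean inhibition across valid replicates above about 55% (limit read from the data); inconclusive = mean below that limit but half or more replicates reach it; inactive = mean below it, under half of replicates reach it.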 The entries come from a sample that favours actives as a whole. More than one record can exist for a structure, and the calls need not agree.
# Test: inhibitors of intracellular T. cruzi growth, primary screen, luminescence, NIH3T3 host cells (AID 1885);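 also: signal also drops with host cell toxicity which is not excluded here; 0% = plate median of DMSO wells and 100% = zero luminescence signal; higher percent means less beta-gal luminescence so fewer parasites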
# Details: T. cruzi beta-gal in NIH3T3, luminescence, 90 h; stronger effect = higher value; concentration not given here
# How it was run: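 assay system = mouse NIH/3T3 fibroblasts infected with β-gal-expressing T. cruzi Tulahuen C4 | input = 5,000 NIH/3T3 host cells per well | buffer or medium = DMEM plus 2% FBS | timing = 3 h host attachment, then at least 90 h co-culture | measured by = GalScreen luminescence, 60 min | evaluation = luminescence reflecting intracellular parasite burden, expressed as percent inhibition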
row,SMILES,inhibition
1,COc1ccccc1OCC(O)CN1CCOCC1 (configuration not stated),1.66% (inactive)
2,Cc1nnc(SCC(=O)N2c3ccccc3C(C)(c3ccc(Cl)cc3)CC2(C)C)s1 (configuration not stated),37.3% (inactive)
3,CCc1cc(C(N)=O)c(NC(=O)c2ccc(OC)cc2)s1,15.5% (inactive)
4,COc1ccc(-c2cc(C(F)(F)F)nc(NCc3cccnc3)n2)cc1,49.2% (inactive)
5,N#CCCN(C(=O)COC(=O)c1ccc(S(=O)(=O)N2CCCCCC2)cc1)c1ccccc1,-2.09% (inactive)
6,COc1ccc(CCNC(=O)C2CCCN(Cc3nc(-c4cccc(Cl)c4)oc3C)C2)cc1OC (configuration not stated),61.6% (active)
7,Cc1c(C(=O)NC(=S)NCc2cccnc2)oc2ccccc12,63.2% (active)
8,COc1ccccc1NC(=O)CN1CCN(S(=O)(=O)c2ccc(Br)cc2)CC1,8.31% (inactive)
9,Cc1ccc(C(=O)C[n+]2cc(-c3ccccc3)n3c2CCCCC3)cc1,45.3% (inactive) and 65.4% (active)
10,NC(=O)c1c(NC(=O)c2ccccc2)sc2c1CCCC2,12.5% (inactive)
11,COc1ccc(C2CC(c3ccccc3)=NN2C(=O)c2ccc(Cl)c([N+](=O)[O-])c2)cc1 (configuration not stated),54.8% (active)
12,Cc1ccc(-n2nc3ccc(NC(=O)/C=C/c4ccco4)cc3n2)cc1C,-97.4% (inactive)
13,Cc1ccc(S(=O)(=O)N(C)C)cc1NC(=O)COC(=O)/C=C/c1cccs1,-8.51% (inactive)
14,Cc1ccc(S(=O)(=O)c2c[nH]c3ccc(Cl)cc3c2=O)cc1,5.53% (inactive)
15,COC(=O)C1=C(C)Nc2ncnn2C1c1cccnc1 (configuration not stated),17.7% (inactive)
16,Cc1ccccc1-n1c(SCC(=O)NCc2cccs2)nnc1-c1ccncc1,9.95% (inactive)
17,CCOc1ccc2nc(N(CCCN(C)C)C(=O)c3ccc(C(=O)c4ccccc4)cc3)sc2c1,34.6% (inactive)
18,COc1ccccc1CN1CCCC(N2CCN(c3ccc(F)cc3)CC2)C1 (configuration not stated),57.3% (active)
19,CC(=O)c1ccc(S(=O)(=O)N2CCN(c3nc4c(C)c(C)ccc4cc3C#N)CC2)cc1,63.6% (active)

row,SMILES,inhibition
1,COc1ccc(C(C)=O)cc1COc1ccc(Cl)c(C)c1,14.6% (inactive)
2,COc1ccc(/C=C/C(=O)Nc2c(C)nn(C)c2C)cc1COc1ccc(Br)cc1,30.9% (inactive)
3,CN1CCN(CC(=O)C23CC4CC(CC(C4)C2)C3)CC1,56.4% (active)
4,Cc1ccccc1N1CCN(CCCOc2ccc3c(C)cc(=O)oc3c2)CC1,60% (active)
5,Cc1ccc(OCCC(=O)OCC(=O)N2c3ccccc3NC(=O)C2(C)C)cc1,-1.24% (inactive)
6,Cc1ccccc1Nc1nc(-c2cccnc2)cs1,20.2% (inactive)
7,Cc1ccc(-c2cn(S(=O)(=O)c3cccc([N+](=O)[O-])c3)nc2N)cc1,63.5% (active)
8,C/C(=N\NC(=O)c1ccccc1F)c1ccccn1,23.5% (inactive)
9,COc1cccc(C(=O)Nc2cc3c(cc2Br)OCCCO3)c1,11.1% (inactive)
10,OCCCNc1nc(-c2ccccc2)c2cc(Cl)ccc2n1,18.3% (inactive)
11,CC(Oc1ccc(Br)cc1)C(=O)NCC(c1ccco1)N1CCCCC1 (configuration not stated),-0.255% (inactive)
12,COc1ccccc1CN1CCN(Cc2cc(OC)c(OC)cc2OC)CC1,25.3% (inactive)
13,COc1cc2ccccc2cc1C(=O)Nc1nc(C)c(C(C)=O)s1,-2.79% (inactive)
14,Oc1c(C(c2ccccn2)N2CCOCC2)ccc2cccnc12 (configuration not stated),10.2% (inactive)
15,Cc1nn(C)cc1/C=N/NC(=O)c1sc2ccccc2c1Cl,-4.55% (inactive)
16,CN1C(C(=O)NCC2CC2)CC2Cn3c(nc4ccccc43)C21 (configuration not stated),-19% (inactive)
17,O=C(CSc1n[nH]c(=O)n1-c1ccccc1)Nc1ccccc1C(F)(F)F,-3.4% (inactive)
18,CCc1ccc(Oc2nc([N+](=O)[O-])nn2C)cc1,66.5% (active)
19,COc1ccccc1C(=O)NC(=O)COC(=O)C1CC1,5.64% (inactive)

row,SMILES,inhibition
1,COc1ccc(CNC(=O)C(=O)N2CCC3(CC2)OCCN3S(=O)(=O)c2ccc(C)cc2)cc1,-4.09% (inactive)
2,O=C(CCC(=O)c1cccs1)Nc1nc2ccccc2s1,-3.43% (inactive)
3,O=C1C(=O)N(CC2COc3ccccc3O2)c2ccccc21 (configuration not stated),-17% (inactive)
4,CC(C)c1csc(CN2CCC(CO)(Cc3ccccc3)CC2)n1,67.1% (active)
5,CN(C)CCCN(C(=O)c1ccc(S(=O)(=O)N2CCCCCC2)cc1)c1nc2ccc(Br)cc2s1,23.2% (inactive)
6,CCc1noc(C)c1C(=O)Nc1nc(-c2ccccc2)cs1,6.55% (inactive)
7,COc1cc(C2/C(=C(\O)c3ccc4c(c3)CC(C)O4)C(=O)C(=O)N2c2nnc(C)s2)cc(OC)c1OC (configuration not stated),-5.79% (inactive)
8,CN(CC(=O)Nc1ccc(F)cc1)CC(=O)Nc1ccc(Cl)c(S(=O)(=O)N2CCOCC2)c1,-1.87% (inactive)
9,CCOc1ccc(-c2cc(C(=O)N/N=C/c3ccc(O)cc3)c3ccccc3n2)cc1,18.7% (inactive)
10,Cc1nc(N2CCN(c3ccccn3)CC2)c2c(C)c(C(=O)Nc3ccc(F)c(Cl)c3)sc2n1,3.99% (inactive)
11,Cc1cc(-c2ccccc2)n2nc(C)c(-c3ccccc3)c2n1,32.1% (inactive)
12,CC(=O)c1cccc(CN2CCC(CO)(Cc3ccccc3)CC2)c1,11.2% (inactive)
13,CCSc1nc2sc3c(c2c(=O)n1-c1ccc(C)cc1)CCN(C)C3,21.6% (inactive)
14,O=C(O)c1ccccc1CSc1nc2ccccc2s1,-11.7% (inactive)
15,COc1ccc(NC(=O)CN(C)C(=O)CC2CCCCC2)cc1,-3.55% (inactive)
16,CCC1CCC/C1=N\NC(=O)c1ccc(Cl)cc1 (configuration not stated),-10.7% (inactive)
17,CC1C(=O)Nc2ccccc2N1C(=O)c1ccc(F)cc1F (configuration not stated),0.146% (inactive)
18,Cc1cccc(NC(=O)Nc2nnc(-c3ccccc3)o2)c1,-4.53% (inactive)
19,Cc1ccc(S(=O)(=O)NCCC(=O)NNC(=O)C2COc3ccccc3O2)cc1 (configuration not stated),1.4% (inactive)
